In ChEMBL document CHEMBL1148762, “Lysosome and HER3 (ErbB3) selective anticancer agent kahalalide F: semisynthetic modifications and antifungal lead-exploration studies” (J Med Chem, 2007):
Values after ≈ are worked out from the molar mass of the structure shown.

Experiments:
[1] = system: SK-OV-3; assay: Cytotoxicity against human SK-OV3 cells; type: functional
Method in brief: (§1)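 NCI Developmental Therapeutics Program cell panel. GI50 is the concentration that reduces growth of treated cells to half that of untreated controls. TGI is the concentration that completely halts growth.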

[2] = system: ACHN; assay: Cytotoxicity against human ACHN cells; type: functional; method in brief: as §1
[3] = system: PC-3; assay: Cytotoxicity against human PC3 cells; type: functional; method in brief: as §1
[4] = system: DU-145; assay: Cytotoxicity against human DU145 cells; type: functional; method in brief: as §1
[5] = system: T47D; assay: Cytotoxicity against human T47D cells; type: functional; method in brief: as §1
[6] = system: Hs-578T; assay: Cytotoxicity against human HS578T cells; type: functional; method in brief: as §1
[7] = system: Fusarium proliferatum; assay: Antimicrobial activity against Fusarium proliferatum at 0.3 uM after 72 hrs by microtiter assay; type: functional
Method in brief: (§2)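 96-well microdilution broth assay with conidia (3 × 10^5 conidia/mL, harvested from 7-day PDA cultures and filtered) against F. oxysporum, F. proliferatum and F. solani at 0.3, 3 and 30 µM. Plates were held at 24 ± 1 °C under a 12 h photoperiod. Growth was read at 620 nm at 24, 48 and 72 h and reported as percent inhibition from mean absorbance with standard error.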

[8] = system: Fusarium proliferatum; assay: Antimicrobial activity against Fusarium proliferatum at 3 uM after 48 hrs by microtiter assay; type: functional; method in brief: as §2
[9] = system: Fusarium proliferatum; assay: Antimicrobial activity against Fusarium proliferatum at 3 uM after 72 hrs by microtiter assay; type: functional; method in brief: as §2
[10] = system: Aspergillus fumigatus; assay: Antimicrobial activity against Aspergillus fumigatus ATCC 90906; type: functional, organism-based
[11] = system: Cryptococcus neoformans; assay: Antimicrobial activity against Cryptococcus neoformans ATCC 90113; type: functional, organism-based
[12] = system: Fusarium proliferatum; assay: Antimicrobial activity against Fusarium proliferatum at 0.3 uM after 48 hrs by microtiter assay; type: functional; method in brief: as §2
[13] = system: Candida albicans; assay: Antimicrobial activity against Candida albicans ATCC 90028; type: functional, organism-based
[14] = system: Mycobacterium intracellulare; assay: Antimicrobial activity against Mycobacterium intracellular ATCC 23068; type: functional, organism-based
[15] = system: Mycobacterium tuberculosis; assay: Antibacterial activity against Mycobacterium tuberculosis H37Rv at 16 ug/mL by micro plate alamar blue assay; type: functional
Method in brief: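 M. tuberculosis H37Rv ATCC 27294 grown in BACTEC 12B medium; microplate Alamar blue assay (MABA). Primary screen at a single concentration of 16 µg/mL, read as percent inhibition.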

[16] = system: Fusarium oxysporum; assay: Antimicrobial activity against Fusarium oxysporum at 0.3 uM after 48 hrs by microtiter assay; type: functional; method in brief: as §2
[17] = system: Fusarium oxysporum; assay: Antimicrobial activity against Fusarium oxysporum at 0.3 uM after 72 hrs by microtiter assay; type: functional; method in brief: as §2
[18] = system: Fusarium solani; assay: Antimicrobial activity against Fusarium solani at 0.3 uM after 48 hrs by microtiter assay; type: functional; method in brief: as §2
[19] = system: Fusarium solani; assay: Antimicrobial activity against Fusarium solani at 0.3 uM after 72 hrs by microtiter assay; type: functional; method in brief: as §2
[20] = system: Fusarium oxysporum; assay: Antimicrobial activity against Fusarium oxysporum at 3 uM after 48 hrs by microtiter assay; type: functional; method in brief: as §2
[21] = system: Fusarium oxysporum; assay: Antimicrobial activity against Fusarium oxysporum at 3 uM after 72 hrs by microtiter assay; type: functional; method in brief: as §2
[22] = system: Fusarium solani; assay: Antimicrobial activity against Fusarium solani at 3 uM after 48 hrs by microtiter assay; type: functional; method in brief: as §2
[23] = system: Fusarium solani; assay: Antimicrobial activity against Fusarium solani at 3 uM after 72 hrs by microtiter assay; type: functional; method in brief: as §2
[24] = system: Fusarium oxysporum; assay: Antimicrobial activity against Fusarium oxysporum at 30 uM after 48 hrs by microtiter assay; type: functional; method in brief: as §2
[25] = system: Fusarium oxysporum; assay: Antimicrobial activity against Fusarium oxysporum at 30 uM after 72 hrs by microtiter assay; type: functional; method in brief: as §2
[26] = system: Fusarium solani; assay: Antimicrobial activity against Fusarium solani at 30 uM after 48 hrs by microtiter assay; type: functional; method in brief: as §2
[27] = system: Fusarium solani; assay: Antimicrobial activity against Fusarium solani at 30 uM after 72 hrs by microtiter assay; type: functional; method in brief: as §2
[28] = system: A549; assay: Cytotoxicity against human A549 cells; type: functional; method in brief: as §1
[29] = system: NCI-H322M; assay: Cytotoxicity against human NCI-H322M cells; type: functional; method in brief: as §1
[30] = system: RPMI-8226; assay: Cytotoxicity against human RPMI8226 cells; type: functional; method in brief: as §1
[31] = system: COLO 205; assay: Cytotoxicity against human COLO205 cells; type: functional; method in brief: as §1
[32] = system: HCC 2998; assay: Cytotoxicity against human HCC2998 cells; type: functional; method in brief: as §1
[33] = system: HCT-15; assay: Cytotoxicity against human HCT15 cells; type: functional; method in brief: as §1
[34] = system: HT-29; assay: Cytotoxicity against human HT29 cells; type: functional; method in brief: as §1
[35] = system: KM12; assay: Cytotoxicity against human KM12 cells; type: functional; method in brief: as §1
[36] = system: SNB-75; assay: Cytotoxicity against human SNB75 cells; type: functional; method in brief: as §1
[37] = system: Fusarium proliferatum; assay: Antimicrobial activity against Fusarium proliferatum at 30 uM after 48 hrs by microtiter assay; type: functional; method in brief: as §2
[38] = system: Fusarium proliferatum; assay: Antimicrobial activity against Fusarium proliferatum at 30 uM after 72 hrs by microtiter assay; type: functional; method in brief: as §2

C/C=C1\NC(=O)[C@H](Cc2ccccc2)NC(=O)[C@@H](C(C)C)NC(=O)[C@@H]([C@@H](C)CC)NC(=O)[C@H](NC(=O)[C@H](NC(=O)[C@H](CCCNCc2ccc(F)cc2)NC(=O)[C@H]2CCCN2C(=O)[C@H](NC(=O)[C@@H](NC(=O)[C@@H](NC(=O)[C@H](NC(=O)CCCC(C)C)C(C)C)[C@@H](C)O)C(C)C)C(C)C)[C@@H](C)CC)[C@@H](C)OC(=O)[C@H](C(C)C)NC1=O
GI50 [1]: 183 nM | TGI [1]: 387 nM | GI50 [2]: 1080 nM | TGI [2]: 2060 nM | GI50 [3]: 142 nM | TGI [3]: 287 nM | GI50 [4]: 112 nM | TGI [4]: 230 nM | GI50 [5]: 161 nM | TGI [5]: 333 nM | GI50 [6]: 212 nM | TGI [6]: 695 nM | inhibition at 0.3 µM [7]: 0% | inhibition at 3 µM [8]: 0% | inhibition at 3 µM [9]: 0% | MFC [10]: > 20 µM | MIC [10]: > 20 µM | MFC [11]: 10 µM (≈ 15.9 µg/mL) | MIC [11]: 10 µM (≈ 15.9 µg/mL) | inhibition at 0.3 µM [12]: 0% | MFC [13]: > 20 µM | MIC [13]: > 20 µM | MBC [14]: > 20 µM | MIC [14]: > 20 µM | inhibition at 16 µg/mL [15]: 77% | inhibition at 0.3 µM [16]: 0% | inhibition at 0.3 µM [17]: 0% | inhibition at 0.3 µM [18]: 0% | inhibition at 0.3 µM [19]: 0% | inhibition at 3 µM [20]: 0% | inhibition at 3 µM [21]: 0% | inhibition at 3 µM [22]: 16.5% | inhibition at 3 µM [23]: 0% | inhibition at 30 µM [24]: 96.6% | inhibition at 30 µM [25]: 94.3% | inhibition at 30 µM [26]: 97.3% | inhibition at 30 µM [27]: 97.3% | GI50 [28]: 161 nM | TGI [28]: 340 nM | GI50 [29]: 203 nM | TGI [29]: 429 nM | GI50 [30]: 475 nM | TGI [30]: 1780 nM | GI50 [31]: 156 nM | TGI [31]: 315 nM | GI50 [32]: 201 nM | TGI [32]: 517 nM | GI50 [33]: 151 nM | TGI [33]: 289 nM | GI50 [34]: 151 nM | TGI [34]: 288 nM | GI50 [35]: 179 nM | TGI [35]: 379 nM | GI50 [36]: 265 nM | TGI [36]: 655 nM | inhibition at 30 µM [37]: 97.5% | inhibition at 30 µM [38]: 96.1%
